Values after ≈ are worked out from the molar mass of the structure shown.
Key:
[1] = AUC (0 to infinity) in Sprague-Dawley rat at 5 mg/kg, iv by LC/MS analysis; format: ADME, organism-based; set-up: time infinity, dose 5 mg/kg, route intravenous; conditions: plasma
How it was run: (§1)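 Male Sprague-Dawley rats (180−220 g), n = 4 per route, single iv dose 5 mg/kg or oral gavage 25 mg/kg. Vehicle was 2% DMSO, 4% EtOH, 4% castor oil, 90% H2O. Orbital sinus blood was taken from 2 min to 72 h into heparinized tubes. Plasma levels were measured by LC/MS with propranolol internal standard and analysed by pharmacokinetic modelling.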

[2] = target: Epidermal growth factor receptor (Homo sapiens, UniProt P00533, L858R/T790M); test: Inhibition of EGFR L858R/T790M double mutant (unknown origin) after 1.5 hrs by FRET-based Z'-Lyte assay; format: protein assay
[3] = Cmax in Sprague-Dawley rat at 25 mg/kg, po by LC/MS analysis; format: ADME, organism-based; set-up: dose 25 mg/kg, route oral; conditions: in vivo; how it was run: as §1
[4] = Clearance in Sprague-Dawley rat at 25 mg/kg, po by LC/MS analysis; format: ADME, organism-based; set-up: dose 25 mg/kg, route oral; conditions: in vivo; how it was run: as §1
[5] = Thermodynamic aqueous solubility of the compound in PBS buffer at pH 6.8 after 24 hrs by HPLC analysis; format: physicochemical; conditions: for solubility thermodynamic at 24 h: PBS buffer, pH 6.8, read-out: Therm_solubility
How it was run: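 Compound was shaken in aqueous buffer at pH 6.8 for 24 h at ambient temperature; dissolved concentration was measured by HPLC.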

[6] = Oral bioavailability in Sprague-Dawley rat at 25 mg/kg by LC/MS analysis; format: ADME, organism-based; conditions: in vivo; how it was run: as §1
[7] = Cmax in Sprague-Dawley rat at 5 mg/kg, iv by LC/MS analysis; format: ADME, organism-based; set-up: dose 5 mg/kg, route intravenous; conditions: in vivo; how it was run: as §1
NCI-H1975 = test: Antiproliferative activity against human NCI-H1975 cells expressing EGFR L858R/T790M double mutant after 72 hrs by MTS assay; format: functional, cell-based; conditions: NCI-H1975, 72 h
[8] = AUC (0 to infinity) in Sprague-Dawley rat at 25 mg/kg, po by LC/MS analysis; format: ADME, organism-based; set-up: dose 25 mg/kg, route oral, time infinity; conditions: plasma; how it was run: as §1
[9] = Clearance in Sprague-Dawley rat at 5 mg/kg, iv by LC/MS analysis; format: ADME, organism-based; set-up: dose 5 mg/kg, route intravenous; conditions: in vivo; how it was run: as §1

Epidermal growth factor receptor, sequence (P00533 25-1210 T790M/L858R limits assumed): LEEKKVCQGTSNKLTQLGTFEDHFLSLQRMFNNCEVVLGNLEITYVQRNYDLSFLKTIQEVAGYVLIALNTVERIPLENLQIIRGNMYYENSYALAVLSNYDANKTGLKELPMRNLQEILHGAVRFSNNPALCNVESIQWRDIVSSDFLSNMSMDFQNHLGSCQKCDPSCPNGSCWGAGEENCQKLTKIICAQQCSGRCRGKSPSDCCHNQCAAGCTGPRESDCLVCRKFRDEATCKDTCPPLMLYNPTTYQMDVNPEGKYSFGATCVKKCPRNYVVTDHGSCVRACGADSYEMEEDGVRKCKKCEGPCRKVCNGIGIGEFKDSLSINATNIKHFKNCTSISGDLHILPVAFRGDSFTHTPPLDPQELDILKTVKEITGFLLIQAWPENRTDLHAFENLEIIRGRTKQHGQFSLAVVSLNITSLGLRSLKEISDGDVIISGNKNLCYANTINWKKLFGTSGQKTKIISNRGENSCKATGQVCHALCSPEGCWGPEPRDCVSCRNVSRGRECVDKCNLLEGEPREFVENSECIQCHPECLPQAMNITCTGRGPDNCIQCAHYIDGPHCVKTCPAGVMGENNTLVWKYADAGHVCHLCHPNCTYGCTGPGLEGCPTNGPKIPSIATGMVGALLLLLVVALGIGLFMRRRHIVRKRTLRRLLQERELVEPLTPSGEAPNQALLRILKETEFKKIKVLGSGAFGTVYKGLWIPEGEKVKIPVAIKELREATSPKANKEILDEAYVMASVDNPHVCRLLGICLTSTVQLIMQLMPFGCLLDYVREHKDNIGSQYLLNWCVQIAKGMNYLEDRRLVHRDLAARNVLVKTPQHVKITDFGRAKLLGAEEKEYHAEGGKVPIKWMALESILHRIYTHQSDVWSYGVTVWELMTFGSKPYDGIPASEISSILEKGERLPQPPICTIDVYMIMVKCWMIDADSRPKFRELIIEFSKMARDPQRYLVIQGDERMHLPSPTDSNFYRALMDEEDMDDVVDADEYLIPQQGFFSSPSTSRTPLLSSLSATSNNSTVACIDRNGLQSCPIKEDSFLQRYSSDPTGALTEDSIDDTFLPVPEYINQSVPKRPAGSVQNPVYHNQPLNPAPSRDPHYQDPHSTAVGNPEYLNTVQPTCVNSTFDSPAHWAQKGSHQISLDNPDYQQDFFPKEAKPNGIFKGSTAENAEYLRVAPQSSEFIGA

AUC(0-inf) [1] | IC50 [2] | Cmax [3] | CL/F [4] | solubility thermodynamic at 24 h [5] | bioavailability [6] | Cmax [7] | IC50 (NCI-H1975) | AUC(0-inf) [8] | clearance [9] | Therm solubility ([5]; buffer, pH 6.8, 24 h) | SMILES
949 ng·h/mL | 7.2 nM | 420 ng/mL | 467 mL/min/kg | 256 µg/mL (≈ 450 µM) | 20% | 3410 ng/mL | 65 nM | 948 ng·h/mL | 91.7 mL/min/kg |  | C=CC(=O)N1CC[C@H](N2C(=O)N(c3ccccc3)Cc3cnc(Nc4ccc(N5CCN(C)CC5)c(OC)c4)nc32)C1
 | 35.6 nM |  |  | 214 µg/mL (≈ 374 µM) |  |  | 89 nM |  |  |  | C=CC(=O)N1CC[C@H](N2C(=O)N(c3ccccc3)Cc3cnc(Nc4ccc(N5CCN(C)CC5)c(Cl)c4)nc32)C1
561 ng·h/mL | 41.3 nM | 232 ng/mL | 382 mL/min/kg | 4350 µg/mL (≈ 7680 µM) | 40% | 1410 ng/mL | 448 nM | 1130 ng·h/mL | 153 mL/min/kg |  | C=CC(=O)N1CC[C@H](N2C(=O)N(c3ccccc3)Cc3cnc(Nc4ccc(CCN5CCN(C)CC5)cc4)nc32)C1
359 ng·h/mL | 8.8 nM | 102 ng/mL | 1040 mL/min/kg | 107 µg/mL (≈ 184 µM) | 24% | 784 ng/mL | 279 nM | 418 ng·h/mL | 240 mL/min/kg |  | C=CC(=O)N1CC[C@H](N2C(=O)N(Cc3ccccc3)Cc3cnc(Nc4ccc(N5CCN(C)CC5)cc4OC)nc32)C1
962 ng·h/mL | 15.2 nM | 613 ng/mL | 200 mL/min/kg | 1540 µg/mL (≈ 2700 µM) | 44% | 1790 ng/mL | 111 nM | 2120 ng·h/mL | 86.7 mL/min/kg |  | C=CC(=O)N1CC[C@H](N2C(=O)N(c3ccccc3)Cc3cnc(Nc4ccc(N5CCN(C)CC5)cc4OC)nc32)C1
 | > 1000 nM |  |  | 96.7 µg/mL (≈ 174 µM) |  |  | > 10000 nM |  |  |  | C=CC(=O)NCCN1C(=O)N(Cc2ccccc2)Cc2cnc(Nc3ccc(N4CCN(C)CC4)cc3OC)nc21
746 ng·h/mL | 97.9 nM | 291 ng/mL | 565 mL/min/kg | 714 µg/mL (≈ 1330 µM) | 20% | 1820 ng/mL | 523 nM | 760 ng·h/mL | 113 mL/min/kg |  | C=CC(=O)N1CC[C@H](N2C(=O)N(c3ccccc3)Cc3cnc(Nc4cccc(N5CCN(C)CC5)c4)nc32)C1
 | 42.9 nM |  |  | 763 µg/mL (≈ 1330 µM) |  |  | 654 nM |  |  |  | C=CC(=O)N1CC[C@H](N2C(=O)N(C3CCCCC3)Cc3cnc(Nc4ccc(N5CCN(C)CC5)cc4OC)nc32)C1
 | 55.5 nM |  |  | 60.9 µg/mL (≈ 100 µM) |  |  | 196 nM |  |  |  | C=CC(=O)N1CC[C@H](N2C(=O)N(c3ccccc3)Cc3cnc(Nc4ccc(N5CCN(C)CC5)c(C(F)(F)F)c4)nc32)C1
2120 ng·h/mL |  | 964 ng/mL | 122 mL/min/kg | 691 µg/mL (≈ 1240 µM) | 33% | 3260 ng/mL |  | 3480 ng·h/mL | 40 mL/min/kg |  | C=CC(=O)N1CC[C@H](N2C(=O)N(c3ccccc3)Cc3cnc(Nc4ccc(N5CCN(C)CC5)c(F)c4)nc32)C1
 | 107 nM |  |  | 199 µg/mL (≈ 341 µM) |  |  | 1550 nM |  |  |  | C=CC(=O)N1CC[C@@H](N2C(=O)N(Cc3ccccc3)Cc3cnc(Nc4ccc(N5CCN(C)CC5)cc4OC)nc32)C1
857 ng·h/mL | 29.1 nM | 783 ng/mL | 203 mL/min/kg | 976 µg/mL (≈ 1810 µM) | 54% | 1520 ng/mL | 249 nM | 2310 ng·h/mL | 96.7 mL/min/kg |  | C=CC(=O)N1CC[C@H](N2C(=O)N(c3ccccc3)Cc3cnc(Nc4ccc(N5CCN(C)CC5)cc4)nc32)C1
 | 16.2 nM | 359 ng/mL | 335 mL/min/kg | 310 µg/mL (≈ 577 µM) |  |  | 311 nM | 1300 ng·h/mL |  |  | C=CC(=O)N1CC[C@H](N2C(=O)N(c3ccccc3)Cc3cnc(Nc4ccc(C5CCN(C)CC5)cc4)nc32)C1
 | 864 nM |  |  | 2490 µg/mL (≈ 4660 µM) |  |  | 3060 nM |  |  |  | C=CC(=O)N1CC[C@H](N2C(=O)N(C(C)C)Cc3cnc(Nc4ccc(N5CCN(C)CC5)cc4OC)nc32)C1
 | 525 nM |  |  | 1250 µg/mL (≈ 2470 µM) |  |  | 1480 nM |  |  |  | C=CC(=O)N1CC[C@H](N2C(=O)N(C)Cc3cnc(Nc4ccc(N5CCN(C)CC5)cc4OC)nc32)C1
 | 708 nM |  |  | 18.8 µg/mL (≈ 30.8 µM) |  |  | 2680 nM |  |  |  | C=CC(=O)NC1CCC(N2C(=O)N(Cc3ccccc3)Cc3cnc(Nc4ccc(N5CCN(C)CC5)cc4OC)nc32)CC1 (centres undefined)
 | 204 nM |  |  | 129 µg/mL (≈ 216 µM) |  |  | 1560 nM |  |  |  | C=CC(=O)N1CCC[C@H](N2C(=O)N(Cc3ccccc3)Cc3cnc(Nc4ccc(N5CCN(C)CC5)cc4OC)nc32)C1
2030 ng·h/mL | 235 nM | 1670 ng/mL | 95 mL/min/kg | 3.5 µg/mL (≈ 7.95 µM) | 44% | 6540 ng/mL | 1680 nM | 4520 ng·h/mL | 41.7 mL/min/kg |  | C=CC(=O)N1CC[C@H](N2C(=O)N(c3ccccc3)Cc3cnc(Nc4ccccc4)nc32)C1
 | 40.3 nM |  |  | 142 µg/mL (≈ 237 µM) |  |  | 437 nM |  |  |  | C=CC(=O)N1CCC[C@@H](N2C(=O)N(Cc3ccccc3)Cc3cnc(Nc4ccc(N5CCN(C)CC5)cc4OC)nc32)C1
1570 ng·h/mL |  |  |  |  |  | 4370 ng/mL |  |  | 53.3 mL/min/kg | 4 µg/mL | C=CC(=O)Nc1cccc(N2C(=O)N(Cc3ccccc3)Cc3cnc(Nc4ccc(N5CCN(C)CC5)cc4OC)nc32)c1.CS(=O)(=O)O
 | 58.7 nM |  |  | 250 µg/mL (≈ 446 µM) |  |  | 679 nM |  |  |  | C=CC(=O)N1CC[C@H](N2C(=O)N(C3CCCC3)Cc3cnc(Nc4ccc(N5CCN(C)CC5)cc4OC)nc32)C1

SMILES | AUC(0-inf) [1] | IC50 [2] | Cmax [3] | CL/F [4] | solubility thermodynamic at 24 h [5] | bioavailability [6] | Cmax [7] | IC50 (NCI-H1975) | AUC(0-inf) [8] | clearance [9] | Therm solubility ([5]; buffer, pH 6.8, 24 h)
C=CC(=O)N1CCC(N2C(=O)N(Cc3ccccc3)Cc3cnc(Nc4ccc(N5CCN(C)CC5)cc4OC)nc32)CC1 |  | 144 nM |  |  | 9.3 µg/mL (≈ 15.6 µM) |  |  | 546 nM |  |  | 

Reference: ChEMBL document CHEMBL3085739, “Design, synthesis, and biological evaluation of 2-oxo-3,4-dihydropyrimido[4,5-d]pyrimidinyl derivatives as new irreversible epidermal growth factor receptor inhibitors with improved pharmacokinetic properties” (J Med Chem, 2013)
